For one molecule, Activity and inhibition results are on record in ChEMBL document CHEMBL3091459, “Inhibitory effect of the gallotannin corilagin on dextran sulfate sodium-induced murine ulcerative colitis” (J Nat Prod, 2013).

What all share (type): functional, organism-based
The subject of assay [1] is Mus musculus. Description: Antiinflammatory activity in ip dosed C57BL/6 mouse assessed as reduction of DSS-induced IL-6 production in colon administered qd on day 6 to 12 post DSS-challenge measured on day 13 by ELISA. In short, it runs like this:
(§1)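 Colitis induced in male C57BL/6 mice with 2.0% (w/v) DSS drinking water for days 0–5, then ip once daily days 6–12 (saline vehicle); 8 mice/group. Day 13: colon homogenized in phosphate buffer with Tween-20, PMSF, benzethonium chloride, EDTA and aprotinin, spun 16000g 15 min at 4 °C. TNF-α, IL-1β, IL-6 and IL-10 measured by ELISA, normalized to Bradford protein, reported as pg/mg.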
On the technique in general: ELISA stands for enzyme-linked immunosorbent assay.

The subject of assay [2] is Mus musculus. Briefly: Antiinflammatory activity in DSS-induced acute colitis C57BL/6 mouse model assessed as upregulation of IkappaB-alpha protein expression at 15 to 30 mg/kg, ip qd administered on day 6 to 12 post DSS-challenge measured on day 13 by Western blotting analysis. In short, it runs like this:
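Male C57BL/6 mice received 2.0% DSS water for 5 days, then daily ip dosing in saline on days 6–12. On day 13, colon tissue was homogenized in ice-cold RIPA (0.1 g/mL). 50 μg protein was blotted on nitrocellulose and probed for IκBα overnight at 4 °C. ECL detection, normalized to β-actin by densitometry; n = 5.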
(Immunoblotting shows a protein as a band on a membrane.)

The subject of assay [3] is Mus musculus. Description: Antiulcerative colitis activity in C57BL/6 mouse assessed as recovery of DSS-induced body weight loss at 7.5 to 30 mg/kg, ip qd administered on day 6 to 12 post DSS-challenge measured on day 9. The method in brief: (§2)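 In male C57BL/6 mice given 2.0% (w/v) DSS in drinking water days 0–5, then dosed ip daily days 6–12 (n = 8), body weight was checked daily. Change was also taken as weight before induction minus weight just before sacrifice on day 13.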

The subject of assay [4] is Mus musculus. Description: Antiinflammatory activity in ip dosed C57BL/6 mouse assessed as reduction of DSS-induced IL-1beta production in colon administered qd on day 6 to 12 post DSS-challenge measured on day 13 by ELISA. In short, it runs like this: as §1
Assay [5] deals with Mus musculus. Description: Antiulcerative colitis activity in C57BL/6 mouse assessed as attenuation of DSS-induced inflammatory cell infiltration at 7.5 to 30 mg/kg, ip qd administered on day 6 to 12 post DSS-challenge measured on day 13 by hematoxylin/eosin staining-based assay. In short, it runs like this: (§3)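 DSS colitis (2.0% in drinking water, 5 days) in male C57BL/6 mice treated ip once daily days 6–12, n = 8. Day 13 colons opened, washed in ice-cold PBS, fixed overnight in 4% paraformaldehyde, paraffin-embedded. 5 μm sections stained with H&E and scored histologically, including inflammation severity.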

Assay [6] concerns Mus musculus. Description: Antiinflammatory activity in DSS-treated C57BL/6 mouse assessed as effect on IL-10 production in colon at 7.5 to 30 mg/kg, ip qd administered on day 6 to 12 post DSS-challenge measured on day 13 by ELISA. In short, it runs like this: as §1
Assay [7] deals with Mus musculus. Description: Antiulcerative colitis activity in DSS-induced acute colitis C57BL/6 mouse model assessed as decrease in disease activity index at 15 to 30 mg/kg, ip qd administered on day 6 to 12 post DSS-challenge measured on day 13.
For assay [8], the system named is Mus musculus. Description: Antiulcerative colitis activity in C57BL/6 mouse assessed as recovery of DSS-induced body weight loss at 7.5 to 30 mg/kg, ip qd administered on day 6 to 12 post DSS-challenge measured on day 8. The method in brief:
as §2

Assay [9] concerns Mus musculus. Briefly: Antiulcerative colitis activity in C57BL/6 mouse assessed as attenuation of DSS-induced lesions formation at 7.5 to 30 mg/kg, ip qd administered on day 6 to 12 post DSS-challenge measured on day 13 by hematoxylin/eosin staining-based assay. In short, it runs like this: as §3
For assay [10], the system named is Mus musculus. Briefly: Antiinflammatory activity in ip dosed C57BL/6 mouse assessed as reduction of DSS-induced TNF-alpha production in colon administered qd on day 6 to 12 post DSS-challenge measured on day 13 by ELISA. The method in brief:
as §1

In assay [11] the test system is Mus musculus. Briefly: Antiulcerative colitis activity in C57BL/6 mouse assessed as inhibition of DSS-induced shortening of colon length at 30 mg/kg, ip qd administered on day 6 to 12 post DSS-challenge measured on day 13. More on the design: dose 30 mg/kg. The method in brief:
(§4)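 Mice (male C57BL/6, 20–24 g) drank 2.0% DSS for 5 days. Animals with weight loss, diarrhea and bleeding on day 6 were randomized and given ip doses once daily to day 12, saline as vehicle; n = 8. Colon length was measured after sacrifice on day 13.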

Assay [12] concerns Mus musculus. Description: Antiapoptotic activity in C57BL/6 mouse assessed as reduction of DSS-induced cleaved caspase-9 level in colon at 7.5 to 30 mg/kg, ip qd administered on day 6 to 12 post DSS-challenge measured on day 13 by Western blotting analysis. The method in brief: (§5)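 Male C57BL/6 mice (7–8 wk) given 2.0% (w/v) DSS in drinking water days 0–5. Colitic mice were selected on day 6 and dosed ip once daily, days 6–12, saline vehicle; n = 8/group. Day 13: colon homogenized in RIPA, 50 μg protein run on 10–12% SDS-PAGE. Blots probed for cleaved caspase-3/-9, detected by ECL, β-actin for loading, densitometry; n = 5.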

For assay [13], the system named is Mus musculus. Briefly: In vivo inhibition of myeloperoxidase activity in colon homogenates of DSS-induced acute colitis C57BL/6 mouse model at 7.5 to 30 mg/kg, ip qd administered on day 6 to 12 post DSS-challenge measured on day 13. The method in brief: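 Day 13 colons from DSS-colitic male C57BL/6 mice (2.0% DSS for 5 days; ip daily days 6–12; n = 8) were homogenized in 0.5% HTAB (1 mL/100 mg) and spun 19000g 15 min at 4 °C. Supernatant was mixed with 50 mmol pH 6.0 phosphate buffer containing 0.0005% o-dianisidine and 0.1% H2O2. Rate of OD460 change at 25 °C was read and expressed as units/g wet tissue.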

The subject of assay [14] is Mus musculus. Briefly: Antiulcerative colitis activity in ip dosed C57BL/6 mouse assessed as inhibition of DSS-induced shortening of colon length administered qd on day 6 to 12 post DSS-challenge measured on day 13. In short, it runs like this: as §4
Assay [15] deals with Mus musculus. Briefly: Antiapoptotic activity in C57BL/6 mouse assessed as reduction of DSS-induced cleaved caspase-3 level in colon at 7.5 to 30 mg/kg, ip qd administered on day 6 to 12 post DSS-challenge measured on day 13 by Western blotting analysis. In short, it runs like this:
as §5

Assay [16] relates to Mus musculus. Briefly: Antiulcerative colitis activity in C57BL/6 mouse assessed as attenuation of DSS-induced crypt destruction at 7.5 to 30 mg/kg, ip qd administered on day 6 to 12 post DSS-challenge measured on day 13 by hematoxylin/eosin staining-based assay. In short, it runs like this: as §3

Each structure is given as a SMILES string. The source made the active and inactive calls. The rule behind the calls is not given here.

Regarding `O=C(O[C@@H]1O[C@@H]2COC(=O)c3cc(O)c(O)c(O)c3-c3c(cc(O)c(O)c3O)C(=O)O[C@H]([C@H]1O)[C@@H]2O)c1cc(O)c(O)c(O)c1`, the Activity entry in the assay with Mus musculus [1], in the assay on Mus musculus [4] and in the assay on Mus musculus [10] was “Dose-dependent effect” in each case. Moreover, the result in the assay with Mus musculus [2], with Mus musculus [3], in the assay with Mus musculus [5], in the assay on Mus musculus [7], in the assay on Mus musculus [8] and with Mus musculus [9] was Active. Also, the outcome in the assay with Mus musculus [12], in the assay with Mus musculus [15] and in the assay with Mus musculus [16] was Active. The outcome in the assay with Mus musculus [6] was inactive. Further, the inhibition result in the assay on Mus musculus [11] and with Mus musculus [13] was “Active” throughout. The inhibition entry with Mus musculus [14] was “Dose-dependent effect”.
